Measurements: ChEMBL document CHEMBL4334465, “SAR Studies on Aromatic Acylhydrazone-Based Inhibitors of Fungal Sphingolipid Synthesis as Next-Generation Antifungal Agents” (J Med Chem, 2019)
Values after ≈ are worked out from the molar mass of the structure shown. Active and inactive are the calls of the source. No cut-off for these calls is given here.

Key:
Pichia kudriavzevii [1] = test: Antifungal activity against Candida krusei 6258 assessed as FICI in presence of fluconazole; assay type: functional
Method in brief: (§1)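 Checkerboard combination scored by fractional inhibitory concentration index. Acylhydrazone serially diluted 16 to 0.015 μg/mL (11 dilutions). Partner drug in seven dilutions: fluconazole 12 to 0.19 μg/mL, amphotericin B 5 to 0.078 μg/mL, caspofungin, itraconazole or voriconazole 8 to 0.007 μg/mL.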

[Candida] auris [2] = Antifungal activity against Candida auris assessed as FICI in presence of fluconazole; assay type: functional, Candidozyma auris; method in brief: as §1
Candida parapsilosis [3] = test: Antifungal activity against Candida parapsilosis assessed as FICI in presence of voriconazole; assay type: functional; method in brief: as §1
Aspergillus fumigatus [4] = test: Antifungal activity against Aspergillus fumigatus assessed as FICI in presence of itraconazole; assay type: functional; method in brief: as §1
Cryptococcus neoformans [5] = test: Antifungal activity against Cryptococcus neoformans H99 assessed as FICI in presence of voriconazole; assay type: functional, var grubii H99; method in brief: as §1
[Candida] auris [6] = Antifungal activity against Candida auris assessed as FICI in presence of itraconazole; assay type: functional, Candidozyma auris; method in brief: as §1
Aspergillus fumigatus [7] = test: Antifungal activity against Aspergillus fumigatus measured after 24 to 72 hrs; assay type: functional
Method in brief: (§2)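 Modified CLSI broth microdilution with inoculum per M27A3. Compounds were serially diluted 32 to 0.03 μg/mL. Media: C. neoformans in HEPES-buffered YNB without amino acids (pH 7.0, 2% glucose); Candida strains in YNB without ammonium sulfate or amino acids plus 1% asparagine (pH 7.0, 2% glucose); A. fumigatus in RPMI (pH 7.0, 2% glucose).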

Pichia kudriavzevii [8] = test: Antifungal activity against Candida krusei 6258 assessed as FICI in presence of itraconazole; assay type: functional; method in brief: as §1
Aspergillus fumigatus [9] = test: Antifungal activity against Aspergillus fumigatus assessed as FICI in presence of voriconazole; assay type: functional; method in brief: as §1
Candida albicans [10] = test: Antifungal activity against Candida albicans assessed as FICI in presence of caspofungin; assay type: functional; method in brief: as §1
Candida albicans [11] = test: Antifungal activity against Candida albicans assessed as FICI in presence of itraconazole; assay type: functional; method in brief: as §1
Candida albicans [12] = test: Antifungal activity against Candida albicans measured after 24 to 72 hrs; assay type: functional; method in brief: as §2
Pichia kudriavzevii [13] = test: Antifungal activity against fluconazole-resistant Candida krusei assessed as FICI in presence of fluconazole; assay type: functional
Method in brief: (§3)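 Checkerboard in 96-well plate. Test compound diluted 16 to 0.015 μg/mL (11 dilutions) against the partner drug in seven dilutions: fluconazole 12 to 0.19 μg/mL, caspofungin, itraconazole or voriconazole 8 to 0.007 μg/mL. Fractional inhibitory concentration index (FICI) calculated from the combinations.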

Candida parapsilosis [14] = test: Antifungal activity against Candida parapsilosis measured after 24 to 72 hrs; assay type: functional; conditions: Lodderomyces parapsilosis; method in brief: as §2
Pichia kudriavzevii [15] = test: Antifungal activity against Candida krusei 6258 assessed as FICI in presence of caspofungin; assay type: functional; method in brief: as §1
[16] = Selectivity index, ratio of LD50 for human HepG2 cells to MIC80 for Cryptococcus neoformans H99; assay type: toxicity; conditions: read-out: Selectivity Index
Method in brief: (§4)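 SI = LD₅₀/MIC₈₀. Cytotoxicity: A549 or HepG2 cells (DMEM, 10% FBS, passage 7, 10⁵ cells/well) adhered 14 h, then exposed to 0.03–128 μg/mL for 24 or 48 h at 37°C, 5% CO₂; MTT 4 h, formazan dissolved in DMSO, read at 570 nm. MIC₈₀ against C. neoformans from broth microdilution in HEPES-buffered YNB, pH 7.0.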

Pichia kudriavzevii [17] = test: Antifungal activity against fluconazole-resistant Candida krusei assessed as FICI in presence of voriconazole; assay type: functional; method in brief: as §3
Cryptococcus neoformans [18] = test: Fungicidal activity against Cryptococcus neoformans H99 measured after 72 hrs by time-kill assay; assay type: functional, var grubii H99
Method in brief: (§5)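 Overnight C. neoformans washed in PBS and resuspended in HEPES-buffered YNB, pH 7.4. 2 × 10⁴ cells exposed to a range of drug concentrations in 10 mL with 0.5% DMSO final, at 37°C, 5% CO₂, shaking at 200 rpm. Aliquots sampled over 96 h, diluted and plated on YPD; CFU counted after 48 h at 30°C.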

Cryptococcus neoformans [19] = test: Fungicidal activity against Cryptococcus neoformans H99 measured up to 96 hrs by time-kill assay; assay type: functional, organism-based; conditions: var grubii H99; method in brief: as §5
Candida parapsilosis [20] = test: Antifungal activity against Candida parapsilosis assessed as FICI in presence of fluconazole; assay type: functional; method in brief: as §1
Pichia kudriavzevii [21] = test: Antifungal activity against fluconazole-resistant Candida krusei assessed as FICI in presence of caspofungin; assay type: functional; method in brief: as §3
Aspergillus fumigatus [22] = test: Antifungal activity against Aspergillus fumigatus assessed as FICI in presence of fluconazole; assay type: functional; method in brief: as §1
HepG2 = test: Cytotoxicity against human HepG2 cells after 24 to 48 hrs by MTT assay; assay type: functional; conditions: read-out: LD50 (the source's name)
Method in brief: (§6)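 A549 and HepG2 kept in DMEM with 10% FBS and 1% pen-strep. At passage 7, seeded at 10⁵ cells/well and allowed to adhere 14 h. Compound added at 0.03–128 μg/mL, untreated wells as controls. Incubation 37°C, 5% CO₂ for 24 or 48 h. MTT (5 mg/mL in PBS) added for 4 h, formazan dissolved in DMSO, OD570.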

[Candida] auris [23] = Antifungal activity against Candida auris assessed as FICI in presence of caspofungin; assay type: functional, Candidozyma auris; method in brief: as §1
Cryptococcus neoformans [24] = test: Antifungal activity against Cryptococcus neoformans H99 assessed as FICI in presence of itraconazole; assay type: functional, var grubii H99; method in brief: as §1
[Candida] auris [25] = Antifungal activity against Candida auris assessed as FICI in presence of voriconazole; assay type: functional, Candidozyma auris; method in brief: as §1
Candida albicans [26] = test: Antifungal activity against Candida albicans assessed as FICI in presence of voriconazole; assay type: functional; method in brief: as §1
Cryptococcus neoformans [27] = test: Antifungal activity against Cryptococcus neoformans H99 measured after 24 to 72 hrs; assay type: functional; conditions: var grubii H99; method in brief: as §2
Pichia kudriavzevii [28] = test: Antifungal activity against fluconazole-resistant Candida krusei assessed as FICI in presence of itraconazole; assay type: functional; method in brief: as §3
[29] = Selectivity index, ratio of LD50 for human A549 cells to MIC80 for Cryptococcus neoformans H99; assay type: toxicity; conditions: read-out: Selectivity Index; method in brief: as §4
A549 = test: Cytotoxicity against human A549 cells after 24 to 48 hrs by MTT assay; assay type: functional; conditions: read-out: LD50 (the source's name); method in brief: as §6
Pichia kudriavzevii [30] = test: Antifungal activity against Candida krusei 6258 assessed as FICI in presence of voriconazole; assay type: functional; method in brief: as §1
Candida parapsilosis [31] = test: Antifungal activity against Candida parapsilosis assessed as FICI in presence of caspofungin; assay type: functional; method in brief: as §1
Cryptococcus neoformans [32] = test: Antifungal activity against Cryptococcus neoformans H99 assessed as FICI in presence of fluconazole; assay type: functional, var grubii H99; method in brief: as §1
Candida albicans [33] = test: Antifungal activity against Candida albicans assessed as FICI in presence of fluconazole; assay type: functional; method in brief: as §1
Pichia kudriavzevii [34] = test: Antifungal activity against Candida krusei measured after 24 to 72 hrs; assay type: functional
Method in brief: (§7)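 MIC by modified CLSI broth microdilution. Candida strains grown in YNB without ammonium sulfate or amino acids with 1% asparagine, pH 7.0, 2% glucose. Inoculum per CLSI M27A3. Compound serially diluted 32 to 0.03 μg/mL. Incubation 37°C, 5% CO₂, 24–72 h, then OD450. MIC80 taken as the lowest concentration giving 80% growth inhibition versus untreated control.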

Cryptococcus neoformans [35] = test: Antifungal activity against Cryptococcus neoformans H99 assessed as FICI in presence of amphotericin B; assay type: functional, var grubii H99; method in brief: as §1
Candida parapsilosis [36] = test: Antifungal activity against Candida parapsilosis assessed as FICI in presence of itraconazole; assay type: functional; method in brief: as §1
[Candida] auris [37] = Antifungal activity against Candida auris measured after 24 to 72 hrs; assay type: functional; conditions: Candidozyma auris; method in brief: as §2
Cryptococcus neoformans [38] = test: Fungicidal activity against Cryptococcus neoformans H99 measured after 6 hrs by time-kill assay; assay type: functional, var grubii H99; method in brief: as §5
Pichia kudriavzevii [39] = test: Antifungal activity against multi-drug resistant Candida krusei measured after 24 to 72 hrs; assay type: functional; method in brief: as §7
Cryptococcus neoformans [40] = test: Antifungal activity against Cryptococcus neoformans H99 infected in CBA/J mouse assessed as increase in survival at 1.2 mg/kg, ip; assay type: functional, organism-based; conditions: var grubii H99

Row | Structure (SMILES) | fractional inhibitory concentration index (FICI) (Pichia kudriavzevii [1]) | fractional inhibitory concentration index (FICI) ([Candida] auris [2]) | fractional inhibitory concentration index (FICI) (Candida parapsilosis [3]) | fractional inhibitory concentration index (FICI) (Aspergillus fumigatus [4]) | fractional inhibitory concentration index (FICI) (Cryptococcus neoformans [5]) | fractional inhibitory concentration index (FICI) ([Candida] auris [6]) | MIC80 (Aspergillus fumigatus [7]) [µg/mL] | fractional inhibitory concentration index (FICI) (Pichia kudriavzevii [8]) | fractional inhibitory concentration index (FICI) (Aspergillus fumigatus [9]) | fractional inhibitory concentration index (FICI) (Candida albicans [10]) | fractional inhibitory concentration index (FICI) (Candida albicans [11]) | MIC80 (Candida albicans [12]) [µg/mL] | MIC80 (Candida parapsilosis [14]) [µg/mL] | fractional inhibitory concentration index (FICI) (Pichia kudriavzevii [15]) | selectivity ratio [16] | fractional inhibitory concentration index (FICI) (Pichia kudriavzevii [17]) | Activity (Cryptococcus neoformans [19]) | fractional inhibitory concentration index (FICI) (Candida parapsilosis [20]) | fractional inhibitory concentration index (FICI) (Pichia kudriavzevii [21]) | fractional inhibitory concentration index (FICI) (Aspergillus fumigatus [22]) | further results
1 | O=C(N/N=C/c1ccc(Br)cc1O)c1ccc(Br)cc1Br | 2 | 2 | 0.076 | 0.484 | 0.072 | 0.508 | > 16 | 1.063 | 0.515 | 0.502 | 0.128 | > 16 | 8 (≈ 16.8 µM) | 2 | 2130 | 0.281 | Dose-dependent effect | 1.002 | 2 | 2 | fractional inhibitory concentration index (FICI) (Pichia kudriavzevii [13]): 2; MFC100 (Cryptococcus neoformans [18]): 0.06 µg/mL (≈ 0.126 µM); CC50 (HepG2): 128 µg/mL (≈ 268 µM); fractional inhibitory concentration index (FICI) ([Candida] auris [23]): 2; fractional inhibitory concentration index (FICI) (Cryptococcus neoformans [24]): 0.072; fractional inhibitory concentration index (FICI) ([Candida] auris [25]): 1.016; fractional inhibitory concentration index (FICI) (Candida albicans [26]): 0.256; MIC80 (Cryptococcus neoformans [27]): 0.06 µg/mL (≈ 0.126 µM); fractional inhibitory concentration index (FICI) (Pichia kudriavzevii [28]): 0.252; selectivity ratio [29]: 1070; CC50 (A549): 64 µg/mL (≈ 134 µM); fractional inhibitory concentration index (FICI) (Pichia kudriavzevii [30]): 1.25; fractional inhibitory concentration index (FICI) (Candida parapsilosis [31]): 2; fractional inhibitory concentration index (FICI) (Cryptococcus neoformans [32]): 0.065; fractional inhibitory concentration index (FICI) (Candida albicans [33]): 0.625; MIC80 (Pichia kudriavzevii [34]): > 16 µg/mL; fractional inhibitory concentration index (FICI) (Cryptococcus neoformans [35]): 0.086; fractional inhibitory concentration index (FICI) (Candida parapsilosis [36]): 0.124; MIC80 ([Candida] auris [37]): > 16 µg/mL
2 | O=C(N/N=C/c1cc(Cl)cc(Cl)c1O)c1ccc(Br)c(Br)c1 | 0.25 | 0.5 | 1.5 | 1.008 | 0.247 | 1.12 | 8 (≈ 17.1 µM) | 0.53 | 1.031 | 1 | 0.091 | 2 (≈ 4.28 µM) | 1 (≈ 2.14 µM) | 1.001 | 1070 | 1.03 | Dose-dependent effect | 0.258 | 1.004 | 2 | CC50 (HepG2): 32 µg/mL (≈ 68.5 µM); fractional inhibitory concentration index (FICI) ([Candida] auris [23]): 0.5; fractional inhibitory concentration index (FICI) (Cryptococcus neoformans [24]): 0.247; fractional inhibitory concentration index (FICI) ([Candida] auris [25]): 0.5; MFC100 (Cryptococcus neoformans [38]): 1 µg/mL (≈ 2.14 µM); fractional inhibitory concentration index (FICI) (Candida albicans [26]): 0.077; MIC80 (Cryptococcus neoformans [27]): 0.03 µg/mL (≈ 0.0642 µM); fractional inhibitory concentration index (FICI) (Pichia kudriavzevii [28]): 1.24; selectivity ratio [29]: 1070; CC50 (A549): 32 µg/mL (≈ 68.5 µM); fractional inhibitory concentration index (FICI) (Pichia kudriavzevii [30]): 0.56; fractional inhibitory concentration index (FICI) (Candida parapsilosis [31]): 0.501; fractional inhibitory concentration index (FICI) (Cryptococcus neoformans [32]): 0.237; fractional inhibitory concentration index (FICI) (Candida albicans [33]): 0.252; MIC80 (Pichia kudriavzevii [34]): 0.25 µg/mL (≈ 0.535 µM); fractional inhibitory concentration index (FICI) (Cryptococcus neoformans [35]): 0.247; fractional inhibitory concentration index (FICI) (Candida parapsilosis [36]): 1.25; MIC80 ([Candida] auris [37]): 0.5 µg/mL (≈ 1.07 µM); MIC80 (Pichia kudriavzevii [39]): 0.25 µg/mL (≈ 0.535 µM)
3 | O=C(N/N=C/c1cc(Br)cc(Br)c1O)c1ccc(Br)cc1 |  |  |  |  |  |  |  |  |  |  |  |  |  |  |  |  |  |  |  |  | Activity (Cryptococcus neoformans [40]): Active
